≈ marks a conversion by molar mass, not a printed value.
Columns and labels:
Format in all cases: functional
Details in all cases: time 18-24 hrs
Staphylococcus aureus [1] = experiment: Antibacterial activity against Staphylococcus aureus ATCC 25923 measured after 18 to 24 hrs by microtiter dilution method
Procedure, shortened: (§1)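 Compounds were taken up in 25% DMSO at 64 μg/mL and serially diluted two-fold in water (11 dilutions). Log-phase bacteria grown in MHB were diluted to 10^5-10^6 CFU/mL and mixed 1:1 with the dilutions. Plates were incubated at 37 °C for 18-24 h. MIC was the lowest concentration giving no growth by OD492, averaged over three independent experiments.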

[2] = system: Staphylococcus epidermidis; experiment: Antibacterial activity against Staphylococcus epidermidis ATCC 51625 measured after 18 to 24 hrs by microtiter dilution method; procedure, shortened: as §1
Staphylococcus aureus [3] = experiment: Antibacterial activity against Staphylococcus aureus BNCC 337371 measured after 18 to 24 hrs by microtiter dilution method; procedure, shortened: as §1
[4] = system: Streptococcus dysgalactiae; experiment: Antibacterial activity against Streptococcus dysgalactiae measured after 18 to 24 hrs by microtiter dilution method; procedure, shortened: as §1
Streptococcus agalactiae = experiment: Antibacterial activity against Streptococcus agalactiae measured after 18 to 24 hrs by microtiter dilution method; procedure, shortened: as §1
Enterococcus faecalis = experiment: Antibacterial activity against Enterococcus faecalis measured after 18 to 24 hrs by microtiter dilution method; procedure, shortened: as §1
Pasteurella multocida = experiment: Antibacterial activity against Pasteurella multocida CVCC 1659 measured after 18 to 24 hrs by microtiter dilution method; procedure, shortened: as §1
Escherichia coli = experiment: Antibacterial activity against Escherichia coli CICC 10389 measured after 18 to 24 hrs by microtiter dilution method; procedure, shortened: as §1

Compound	MIC (Staphylococcus aureus [1])	MIC [2]	MIC (Staphylococcus aureus [3])	MIC [4]	MIC (Streptococcus agalactiae)	MIC (Enterococcus faecalis)	MIC (Pasteurella multocida)	MIC (Escherichia coli)
C=C[C@]1(C)C[C@@H](OC(=O)CSc2nc(C)cc(OCCCC)n2)[C@@]2(C)[C@H](C)CC[C@]3(CCC(=O)[C@H]32)[C@@H](C)[C@@H]1O	1.79 µM (≈ 1 µg/mL)	1.79 µM (≈ 1 µg/mL)	3.58 µM (≈ 2 µg/mL)	0.45 µM (≈ 0.251 µg/mL)	0.9 µM (≈ 0.503 µg/mL)	57.3 µM (≈ 32 µg/mL)	> 57.3 µM	> 57.3 µM
C=C[C@]1(C)C[C@@H](OC(=O)CSc2nc(C)cc(N(CC)CC)n2)[C@@]2(C)[C@H](C)CC[C@]3(CCC(=O)[C@H]32)[C@@H](C)[C@@H]1O	0.22 µM (≈ 0.123 µg/mL)	0.45 µM (≈ 0.251 µg/mL)	0.45 µM (≈ 0.251 µg/mL)	0.22 µM (≈ 0.123 µg/mL)	0.11 µM (≈ 0.0614 µg/mL)	28.7 µM (≈ 16 µg/mL)	57.4 µM (≈ 32 µg/mL)	> 57.4 µM
C=C[C@]1(C)C[C@@H](OC(=O)CS[C@@H]2C[C@H]3CC[C@@H](C2)N3C)[C@@]2(C)[C@H](C)CC[C@]3(CCC(=O)[C@H]32)[C@@H](C)[C@@H]1O	0.24 µM (≈ 0.124 µg/mL)	0.12 µM (≈ 0.0621 µg/mL)	0.12 µM (≈ 0.0621 µg/mL)	0.06 µM (≈ 0.0311 µg/mL)	0.06 µM (≈ 0.0311 µg/mL)	15.4 µM (≈ 8 µg/mL)	0.97 µM (≈ 0.502 µg/mL)	30.9 µM (≈ 16 µg/mL)
C=C[C@]1(C)C[C@@H](OC(=O)CSc2nc(C)cc(N3CCC[C@@H](O)C3)n2)[C@@]2(C)[C@H](C)CC[C@]3(CCC(=O)[C@H]32)[C@@H](C)[C@@H]1O	0.21 µM (≈ 0.123 µg/mL)	0.21 µM (≈ 0.123 µg/mL)	0.21 µM (≈ 0.123 µg/mL)	0.11 µM (≈ 0.0644 µg/mL)	0.05 µM (≈ 0.0293 µg/mL)	27.3 µM (≈ 16 µg/mL)	27.3 µM (≈ 16 µg/mL)	> 54.7 µM
C=C[C@]1(C)C[C@@H](OC(=O)CSc2nc(C)cc(O)n2)[C@@]2(C)[C@H](C)CC[C@]3(CCC(=O)[C@H]32)[C@@H](C)[C@@H]1O	0.25 µM (≈ 0.126 µg/mL)	0.25 µM (≈ 0.126 µg/mL)	0.25 µM (≈ 0.126 µg/mL)	0.12 µM (≈ 0.0603 µg/mL)	0.12 µM (≈ 0.0603 µg/mL)	16 µM (≈ 8.02 µg/mL)	7.95 µM (≈ 4 µg/mL)	> 63.8 µM
C=C[C@]1(C)C[C@@H](OC(=O)CSc2nc(C)cc(OCCN)n2)[C@@]2(C)[C@H](C)CC[C@]3(CCC(=O)[C@H]32)[C@@H](C)[C@@H]1O	0.92 µM (≈ 0.502 µg/mL)	0.92 µM (≈ 0.502 µg/mL)	0.92 µM (≈ 0.502 µg/mL)	0.23 µM (≈ 0.126 µg/mL)	0.46 µM (≈ 0.251 µg/mL)	58.7 µM (≈ 32 µg/mL)	> 58.7 µM	> 58.7 µM

Results, then the compound that gave them:

MIC (Staphylococcus aureus [1])	MIC [2]	MIC (Staphylococcus aureus [3])	MIC [4]	MIC (Streptococcus agalactiae)	MIC (Enterococcus faecalis)	MIC (Pasteurella multocida)	MIC (Escherichia coli)	Compound
0.21 µM (≈ 0.123 µg/mL)	0.21 µM (≈ 0.123 µg/mL)	0.21 µM (≈ 0.123 µg/mL)	0.11 µM (≈ 0.0644 µg/mL)	0.11 µM (≈ 0.0644 µg/mL)	13.7 µM (≈ 8.01 µg/mL)	27.3 µM (≈ 16 µg/mL)	> 54.7 µM	C=C[C@]1(C)C[C@@H](OC(=O)CSc2nc(C)cc(N3CCC(O)CC3)n2)[C@@]2(C)[C@H](C)CC[C@]3(CCC(=O)[C@H]32)[C@@H](C)[C@@H]1O
0.21 µM (≈ 0.126 µg/mL)	0.42 µM (≈ 0.252 µg/mL)	0.84 µM (≈ 0.504 µg/mL)	0.42 µM (≈ 0.252 µg/mL)	0.84 µM (≈ 0.504 µg/mL)	53.5 µM (≈ 32.1 µg/mL)	53.5 µM (≈ 32.1 µg/mL)	> 53.5 µM	C=C[C@]1(C)C[C@@H](OC(=O)CSc2nc(C)cc(N3CCC(CO)CC3)n2)[C@@]2(C)[C@H](C)CC[C@]3(CCC(=O)[C@H]32)[C@@H](C)[C@@H]1O
0.12 µM (≈ 0.0637 µg/mL)	0.24 µM (≈ 0.127 µg/mL)	0.12 µM (≈ 0.0637 µg/mL)	0.12 µM (≈ 0.0637 µg/mL)	0.24 µM (≈ 0.127 µg/mL)	15.1 µM (≈ 8.01 µg/mL)	> 60.4 µM	> 60.4 µM	C=C[C@]1(C)C[C@@H](OC(=O)CSc2nc(C)cc(OCC)n2)[C@@]2(C)[C@H](C)CC[C@]3(CCC(=O)[C@H]32)[C@@H](C)[C@@H]1O
0.1 µM (≈ 0.06 µg/mL)	0.21 µM (≈ 0.126 µg/mL)	0.21 µM (≈ 0.126 µg/mL)	0.05 µM (≈ 0.03 µg/mL)	0.05 µM (≈ 0.03 µg/mL)	26.7 µM (≈ 16 µg/mL)	26.7 µM (≈ 16 µg/mL)	> 53.5 µM	C=C[C@]1(C)C[C@@H](OC(=O)CSc2nc(C)cc(N3CCC[C@H](CO)C3)n2)[C@@]2(C)[C@H](C)CC[C@]3(CCC(=O)[C@H]32)[C@@H](C)[C@@H]1O
0.12 µM (≈ 0.0636 µg/mL)	0.24 µM (≈ 0.127 µg/mL)	0.24 µM (≈ 0.127 µg/mL)	0.12 µM (≈ 0.0636 µg/mL)	0.12 µM (≈ 0.0636 µg/mL)	15.1 µM (≈ 8 µg/mL)	30.2 µM (≈ 16 µg/mL)	> 60.5 µM	C=C[C@]1(C)C[C@@H](OC(=O)CSc2nc(C)cc(N(C)C)n2)[C@@]2(C)[C@H](C)CC[C@]3(CCC(=O)[C@H]32)[C@@H](C)[C@@H]1O
